Active and inactive are the calls of the source. No cut-off for these calls is given here.
Experiments:
PC-9 [1] = experiment: Induction of apoptosis in human PC-9 cells assessed as late apoptotic cells at 0.1 uM for 48 hrs by annexin V/PI staining based flow cytometric analysis relative to control; type: functional
Outline: (§1)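 PC9 cells given PTEN siRNA or scramble siRNA, then Erlotinib 0.1 μM for 48 h. Apoptosis by Annexin V–FITC/PI staining for 5 min at room temperature in the dark, read by flow cytometry.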

PC-9 [2] = experiment: Induction of apoptosis in human PC-9 cells assessed as early apoptotic cells at 0.1 uM for 48 hrs by annexin V/PI staining based flow cytometric analysis relative to control; type: functional; outline: as §1
PC-9 [3] = experiment: Induction of apoptosis in human PC-9 cells assessed as viable cells at 0.1 uM for 48 hrs by annexin V/PI staining based flow cytometric analysis relative to control; type: functional; conditions: read-out: Activity; outline: as §1
PC-9/ER [4] = experiment: Antiproliferative activity against human PC-9/ER cells assessed as reduction in cell survival rate pretreated with UNC0638 followed by compound addition upto 1 uM incubated for 48 hrs by MTT assay; type: functional, cell-based
Outline: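 PC9/ER cells pretreated with UNC0638 (100 nM), DMSO as control, then given Erlotinib at a range of concentrations for 48 h. Viability by MTT: 4 h at 37 °C, formazan dissolved in DMSO, absorbance at 570 nm.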

PC-9 [5] = experiment: Induction of apoptosis in human PC-9 cells assessed as necrotic cells at 0.1 uM for 48 hrs by annexin V/PI staining based flow cytometric analysis relative to control; type: functional; outline: as §1
PC-9 [6] = experiment: Induction of apoptosis in human PC-9 cells assessed as viable cells at 0.1 uM for 48 hrs by annexin V/PI staining based flow cytometric analysis in presence of PTEN-siRNA relative to control; type: functional; conditions: read-out: Activity; outline: as §1
PC-9 [7] = experiment: Induction of apoptosis in human PC-9 cells assessed as early apoptotic cells at 0.1 uM for 48 hrs by annexin V/PI staining based flow cytometric analysis in presence of PTEN-siRNA relative to control; type: functional; outline: as §1
PC-9 [8] = experiment: Induction of apoptosis in human PC-9 cells assessed as late apoptotic cells at 0.1 uM for 48 hrs by annexin V/PI staining based flow cytometric analysis in presence of PTEN-siRNA relative to control; type: functional; outline: as §1
PC-9 [9] = experiment: Induction of apoptosis in human PC-9 cells assessed as necrotic cells at 0.1 uM for 48 hrs by annexin V/PI staining based flow cytometric analysis in presence of PTEN-siRNA relative to control; type: functional; outline: as §1
PC-9/ER [10] = experiment: Induction of apoptosis in human PC-9/ER cells assessed as viable cells at 1 uM for 48 hrs by annexin V/PI staining based flow cytometric analysis relative to control; type: functional; conditions: read-out: Activity
Outline: (§2)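 PC9/ER cells given a PTEN expression vector or mock vector, then Erlotinib 1 μM for 48 h. Cells stained with Annexin V–FITC/PI (5 min, room temperature, dark) and analyzed by flow cytometry.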

PC-9/ER [11] = experiment: Induction of apoptosis in human PC-9/ER cells assessed as early apoptotic cells at 1 uM for 48 hrs by annexin V/PI staining based flow cytometric analysis relative to control; type: functional; outline: as §2
PC-9/ER [12] = experiment: Induction of apoptosis in human PC-9/ER cells assessed as late apoptotic cells at 1 uM for 48 hrs by annexin V/PI staining based flow cytometric analysis relative to control; type: functional; outline: as §2
PC-9/ER [13] = experiment: Induction of apoptosis in human PC-9/ER cells assessed as necrotic cells at 1 uM for 48 hrs by annexin V/PI staining based flow cytometric analysis relative to control; type: functional; outline: as §2
PC-9/ER [14] = experiment: Induction of apoptosis in human PC-9/ER cells assessed as viable cells at 1 uM for 48 hrs by annexin V/PI staining based flow cytometric analysis in presence of PTEN vector relative to control; type: functional; conditions: read-out: Activity; outline: as §2
PC-9/ER [15] = experiment: Induction of apoptosis in human PC-9/ER cells assessed as early apoptotic cells at 1 uM for 48 hrs by annexin V/PI staining based flow cytometric analysis in presence of PTEN vector relative to control; type: functional; outline: as §2
PC-9/ER [16] = experiment: Induction of apoptosis in human PC-9/ER cells assessed as late apoptotic cells at 1 uM for 48 hrs by annexin V/PI staining based flow cytometric analysis in presence of PTEN vector relative to control; type: functional; outline: as §2
PC-9/ER [17] = experiment: Induction of apoptosis in human PC-9/ER cells assessed as necrotic cells at 1 uM for 48 hrs by annexin V/PI staining based flow cytometric analysis in presence of PTEN vector relative to control; type: functional; outline: as §2
PC-9/ER [18] = experiment: Antitumor activity against human PC-9/ER cells xenografted in SCID mouse assessed as inhibition of tumor growth at 12.5 mg/kg, ip daily for 3 weeks; type: functional, organism-based
Outline: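 Male SCID mice, 7–8 weeks old, injected s.c. in the right flank with 5 × 10^6 PC9/ER cells in PBS. At an average tumor volume of 50 mm3, randomized into groups of n = 6: saline, UNC0642 2.5 mg/kg bid i.p., Erlotinib 12.5 mg/kg/day i.p., or both. Tumor volume tracked and body weight recorded; tumors weighed after sacrifice at 3 weeks.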

PC-9/ER [19] = experiment: Induction of apoptosis in human PC-9/ER cells assessed as viable cells at 1 uM for 48 hrs by annexin V/PI staining based flow cytometric analysis in presence of scramble non-target siRNA (reference value: 92.2%); type: functional; conditions: read-out: Activity
PC-9/ER [20] = experiment: Induction of apoptosis in human PC-9/ER cells assessed as early apoptotic cells at 1 uM for 48 hrs by annexin V/PI staining based flow cytometric analysis in presence of scramble non-target siRNA (reference value: 1.3%); type: functional
PC-9/ER [21] = experiment: Induction of apoptosis in human PC-9/ER cells assessed as late apoptotic cells at 1 uM for 48 hrs by annexin V/PI staining based flow cytometric analysis in presence of scramble non-target siRNA (reference value: 4.2%); type: functional
PC-9/ER [22] = experiment: Induction of apoptosis in human PC-9/ER cells assessed as necrotic cells at 1 uM for 48 hrs by annexin V/PI staining based flow cytometric analysis in presence of scramble non-target siRNA (reference value: 2.3%); type: functional
PC-9/ER [23] = experiment: Induction of apoptosis in human PC-9/ER cells assessed as viable cells at 1 uM for 48 hrs by annexin V/PI staining based flow cytometric analysis in presence of […] siRNA (reference value: 92.2%); type: functional; conditions: read-out: Activity
PC-9/ER [24] = experiment: Induction of apoptosis in human PC-9/ER cells assessed as early apoptotic cells at 1 uM for 48 hrs by annexin V/PI staining based flow cytometric analysis in presence of […] siRNA (reference value: 1.3%); type: functional
PC-9/ER [25] = experiment: Induction of apoptosis in human PC-9/ER cells assessed as late apoptotic cells at 1 uM for 48 hrs by annexin V/PI staining based flow cytometric analysis in presence of […] siRNA (reference value: 4.2%); type: functional
PC-9/ER [26] = experiment: Induction of apoptosis in human PC-9/ER cells assessed as necrotic cells at 1 uM for 48 hrs by annexin V/PI staining based flow cytometric analysis in presence of […] siRNA (reference value: 2.3%); type: functional
PC-9/ER [27] = experiment: Induction of apoptosis in human PC-9/ER cells assessed as viable cells at 1 uM for 48 hrs by annexin V/PI staining based flow cytometric analysis (reference value: 91.4%); type: functional; conditions: read-out: Activity
PC-9/ER [28] = experiment: Induction of apoptosis in human PC-9/ER cells assessed as early apoptotic cells at 1 uM for 48 hrs by annexin V/PI staining based flow cytometric analysis (reference value: 0.9%); type: functional
PC-9/ER [29] = experiment: Induction of apoptosis in human PC-9/ER cells assessed as late apoptotic cells at 1 uM for 48 hrs by annexin V/PI staining based flow cytometric analysis (reference value: 5.7%); type: functional
PC-9/ER [30] = experiment: Induction of apoptosis in human PC-9/ER cells assessed as necrotic cells at 1 uM for 48 hrs by annexin V/PI staining based flow cytometric analysis (reference value: 2.1%); type: functional

Compound: C#Cc1cccc(Nc2ncnc3cc(OCCOC)c(OCCOC)cc23)c1 [ERLOTINIB]
- Activity (PC-9 [1]): 18.8%
- Activity (PC-9 [2]): 17.9%
- viability at 0.1 µM (PC-9 [3]): 58.2%
- Activity (PC-9/ER [4]): Active
- Activity (PC-9 [5]): 5.1%
- viability at 0.1 µM (PC-9 [6]): 76.5%
- Activity (PC-9 [7]): 15.3%
- Activity (PC-9 [8]): 6.6%
- Activity (PC-9 [9]): 1.6%
- viability at 1 µM (PC-9/ER [10]): 87.1%
- Activity (PC-9/ER [11]): 4.9%
- Activity (PC-9/ER [12]): 6.4%
- Activity (PC-9/ER [13]): 1.6%
- viability at 1 µM (PC-9/ER [14]): 70.1%
- Activity (PC-9/ER [15]): 22.7%
- Activity (PC-9/ER [16]): 5.7%
- Activity (PC-9/ER [17]): 1.5%
- Activity (PC-9/ER [18]): inactive
- viability at 1 µM (PC-9/ER [19]): 82.7%
- Activity (PC-9/ER [20]): 1.3%
- Activity (PC-9/ER [21]): 9.8%
- Activity (PC-9/ER [22]): 6.2%
- viability at 1 µM (PC-9/ER [23]): 77.4%
- Activity (PC-9/ER [24]): 0.6%
- Activity (PC-9/ER [25]): 17.5%
- Activity (PC-9/ER [26]): 4.5%
- viability at 1 µM (PC-9/ER [27]): 77.8%
- Activity (PC-9/ER [28]): 2.8%
- Activity (PC-9/ER [29]): 14.5%
- Activity (PC-9/ER [30]): 4.9%

— ChEMBL document CHEMBL5712896, “Targeting EHMT2 reverses EGFR-TKI resistance in NSCLC by epigenetically regulating the PTEN/AKT signaling pathway” (2018)
